Results on 16 compounds are retold here after article PMC4191598 (Journal of Medicinal Chemistry, 2014).

The target in experiment [1] is T1, human TLR8 (Homo sapiens, UniProt Q9NR97).
T1 sequence (Q9NR97 27-1041): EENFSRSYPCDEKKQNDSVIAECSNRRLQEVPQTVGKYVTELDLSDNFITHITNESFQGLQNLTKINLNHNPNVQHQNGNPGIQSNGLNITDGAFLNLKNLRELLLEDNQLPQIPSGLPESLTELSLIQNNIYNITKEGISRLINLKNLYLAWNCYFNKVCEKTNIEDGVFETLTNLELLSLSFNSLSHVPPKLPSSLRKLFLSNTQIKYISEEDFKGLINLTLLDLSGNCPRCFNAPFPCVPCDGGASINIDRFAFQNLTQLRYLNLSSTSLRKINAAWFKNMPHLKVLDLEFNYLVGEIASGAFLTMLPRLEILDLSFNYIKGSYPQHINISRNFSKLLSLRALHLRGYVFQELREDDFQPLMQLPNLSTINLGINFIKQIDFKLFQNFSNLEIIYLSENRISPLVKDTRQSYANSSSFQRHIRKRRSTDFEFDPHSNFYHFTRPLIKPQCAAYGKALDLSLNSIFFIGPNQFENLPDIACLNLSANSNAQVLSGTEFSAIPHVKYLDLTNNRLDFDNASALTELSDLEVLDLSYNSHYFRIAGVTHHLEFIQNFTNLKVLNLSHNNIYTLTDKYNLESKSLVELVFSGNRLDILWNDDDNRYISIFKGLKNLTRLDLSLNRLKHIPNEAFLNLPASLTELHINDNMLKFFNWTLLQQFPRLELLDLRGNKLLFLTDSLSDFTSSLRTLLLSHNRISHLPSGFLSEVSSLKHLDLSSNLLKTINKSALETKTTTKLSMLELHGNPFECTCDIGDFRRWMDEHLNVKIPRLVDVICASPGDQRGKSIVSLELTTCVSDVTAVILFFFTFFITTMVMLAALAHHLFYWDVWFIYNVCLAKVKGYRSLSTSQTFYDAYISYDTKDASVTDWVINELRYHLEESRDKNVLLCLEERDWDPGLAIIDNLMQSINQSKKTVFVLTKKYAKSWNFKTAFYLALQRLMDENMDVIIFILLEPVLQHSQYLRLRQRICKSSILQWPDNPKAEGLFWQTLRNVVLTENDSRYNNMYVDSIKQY
The settings on record: earlier observation; cited from earlier work.

Experiment [2] concerns human peripheral blood mononuclear cells (hPBMCs). The experiment in a line: IFN-α induction in human PBMCs. The settings on record: 12 h stimulation, graded concentrations. It counts as cell-based. A digest of the protocol: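 Fresh PBMCs were isolated on Ficoll–Hypaque gradients from venous blood of consenting donors and plated at 10^5 cells/well. They were stimulated for 12 h with graded concentrations of test compound. Supernatants were collected by centrifugation and assayed in triplicate with high-sensitivity multisubtype IFN-α ELISA.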

A further experiment concerns the target T2, human TLR7 (Homo sapiens, UniProt Q9NYK1).
T2 sequence (Q9NYK1 27-1049): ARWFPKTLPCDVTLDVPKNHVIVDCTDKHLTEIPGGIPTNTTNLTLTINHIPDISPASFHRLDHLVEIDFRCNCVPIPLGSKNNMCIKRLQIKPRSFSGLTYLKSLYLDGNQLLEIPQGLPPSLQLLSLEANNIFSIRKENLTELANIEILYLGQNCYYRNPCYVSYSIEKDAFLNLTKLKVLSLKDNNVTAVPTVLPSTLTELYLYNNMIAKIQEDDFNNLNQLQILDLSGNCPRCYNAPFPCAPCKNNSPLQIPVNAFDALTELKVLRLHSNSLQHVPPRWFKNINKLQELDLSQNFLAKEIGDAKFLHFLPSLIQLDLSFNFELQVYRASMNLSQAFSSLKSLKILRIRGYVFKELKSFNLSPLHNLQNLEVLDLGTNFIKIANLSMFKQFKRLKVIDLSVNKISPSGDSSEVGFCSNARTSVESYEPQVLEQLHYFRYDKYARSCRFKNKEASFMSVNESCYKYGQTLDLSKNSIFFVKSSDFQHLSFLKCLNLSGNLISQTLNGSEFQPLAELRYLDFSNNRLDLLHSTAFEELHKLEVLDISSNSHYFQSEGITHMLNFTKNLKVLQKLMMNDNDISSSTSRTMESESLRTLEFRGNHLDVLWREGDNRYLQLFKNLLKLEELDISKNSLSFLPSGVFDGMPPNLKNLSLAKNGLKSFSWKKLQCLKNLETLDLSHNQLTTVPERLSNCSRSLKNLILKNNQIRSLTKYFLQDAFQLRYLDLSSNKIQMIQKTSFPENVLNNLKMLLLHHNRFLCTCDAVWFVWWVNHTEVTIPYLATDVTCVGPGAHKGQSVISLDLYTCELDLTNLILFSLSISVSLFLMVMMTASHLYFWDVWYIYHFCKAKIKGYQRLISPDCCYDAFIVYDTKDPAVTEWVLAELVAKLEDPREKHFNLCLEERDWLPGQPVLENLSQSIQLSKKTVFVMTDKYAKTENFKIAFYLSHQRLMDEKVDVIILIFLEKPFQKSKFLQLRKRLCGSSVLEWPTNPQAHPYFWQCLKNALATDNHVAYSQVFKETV
The experiment in a line: Human TLR7 reporter gene assay. It counts as cell-based. As to conditions: for TLR7-agonistic activity (in words): TLR7 reporter gene assay.

Experiment [3] deals with T1, human TLR8. Put plainly: Human TLR8 reporter gene assay. It counts as cell-based. The settings on record: for TLR8-agonistic activity (in words): TLR8 reporter gene assay; for TLR7/TLR8 selectivity (in words): TLR7 and TLR8 reporter gene assays. A digest of the protocol:
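HEK-Blue cells carrying human TLR8, with secreted alkaline phosphatase under NF-κB/AP-1 promoter control, seeded at ~10^5 cells/mL and grown to confluency. Stimulated with graded concentrations of test compound. Supernatant sAP, proportional to NF-κB induction, read spectrophotometrically at 620 nm using an alkaline phosphatase-specific chromogen in the detection medium.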

Experiment [4] relates to human lymphocytic subsets in whole blood. Put plainly: CD69 up-regulation in lymphocytic subsets, ex vivo whole human blood. It counts as cell-based. As to conditions: 16.5 h.

As to `CCCCc1cc2c(o1)c(N)nc1ccccc12` [Compound 5, 2-butylfuro[2,3-c]quinolin-4-amine], the “TLR8 agonism (in words)” value on human TLR8 [1] was “prominent and selective TLR8 agonism”.
With `CCCCc1nc2c(N)nc3ccccc3c2o1` [Compound 9, 2-Butyloxazolo[4,5-c]quinolin-4-amine], the IFN-α induction entry in experiment [2] is reported as “showed IFN-α inducing ability”.
As for `CCCNc1nc2c(N)nc3ccccc3c2s1` [Compound 11, N^2-Propylthiazolo[4,5-c]quinoline-2,4-diamine], the half-maximal effective concentration (EC50) – broadly, the midpoint of the concentration-response curve – at human TLR7 came to 730 nM. The IFN-α induction entry in experiment [2] is “showed IFN-α inducing ability”.
For the compound `CCCNc1nc2c(N)nc3ccccc3c2o1` [Compound 13, N^2-Propyloxazolo[4,5-c]quinoline-2,4-diamine], the “TLR7-agonistic activity (in words)” value at human TLR7 was “entirely devoid of any detectable TLR7- or TLR8-agonistic activity”. Further, on human TLR8 [3], the “TLR8-agonistic activity (in words)” value was “entirely devoid of any detectable TLR7- or TLR8-agonistic activity”.
On to `CCC(=O)Nc1nc2c(N)nc3ccccc3c2s1` [Compound 16, N-(4-Aminothiazolo[4,5-c]quinolin-2-yl)propionamide], for which, at human TLR7, the “TLR7-agonistic activity (in words)” value is “inactive”. At human TLR8 [3], the “TLR8-agonistic activity (in words)” value is “inactive”.
`Nc1nc2c(N)nc3ccccc3c2s1` [Compound 17, thiazolo[4,5-c]quinoline-2,4-diamine]: at human TLR7, the “TLR7-agonistic activity (in words)” value was “inactive”. Further, at human TLR8 [3], the “TLR8-agonistic activity (in words)” value was “inactive”.
With `CCCCc1nc2c(s1)c(N)nc1ccccc12` [Compound 22a, 2-Butylthiazolo[5,4-c]quinolin-4-amine], the “TLR7-agonistic activity (in words)” value on human TLR7 is “completely inactive”. Also, on human TLR8 [3], the “TLR8-agonistic activity (in words)” value was “completely inactive”.
In the case of `CCCCc1nc2c(o1)c(N)nc1ccccc12` [Compound 22b, 2-Butyloxazolo[5,4-c]quinolin-4-amine], the “TLR8-agonistic activity (in words)” value at human TLR8 [3] was “negligibly low TLR8-agonistic activity”.
For `CCCCC1CN2C(N)=Nc3ccccc3C2=N1` (stereo not drawn) [Compound 27, 2-Butyl-2,3-dihydroimidazo[1,2-c]quinazolin-5-amine], at human TLR7, the “TLR7-agonistic activity (in words)” value is “entirely inactive”. For the same compound, on human TLR8 [3], the “TLR8-agonistic activity (in words)” value is “entirely inactive”.
Consider `CCCCc1cn2c(N)nc3ccccc3c2n1` [Compound 29, 2-Butylimidazo[1,2-c]quinazolin-5-amine], for which the “TLR7-agonistic activity (in words)” value at human TLR7 is “entirely inactive”. The “TLR8-agonistic activity (in words)” value at human TLR8 [3] was “entirely inactive”.
On to `CCCCc1nc2c3ccccc3nc(N)n2n1` [Compound 33, 2-Butyl[1,2,4]triazolo[1,5-c]quinazolin-5-amine], for which the “TLR7-agonistic activity (in words)” value at human TLR7 is “inactive”. Also, on human TLR8 [3], the “TLR8-agonistic activity (in words)” value is “inactive”.
`CCCCC1CN2C(=N1)C(N)=Nc1ccccc12` (stereo not drawn) [Compound 37, 2-Butyl-1,2-dihydroimidazo[1,2-a]quinoxalin-4-amine]: the “TLR7/TLR8 selectivity (in words)” value on human TLR8 [3] is “selective TLR8 agonists”.
The same measure, in the same setting: as for `CCCCc1cn2c(n1)c(N)nc1ccccc12` [Compound 39, 2-Butylimidazo[1,2-a]quinoxalin-4-amine], the entry is “selective TLR8 agonists”.
Take `CCCCc1nc2c(N)nc3ccccc3n2n1` [Compound 46, 2-Butyl[1,2,4]triazolo[1,5-a]quinoxalin-4-amine]: the “TLR7-agonistic activity (in words)” value on human TLR7 was “complete loss of activity”. On human TLR8 [3], the “TLR8-agonistic activity (in words)” value is recorded as “complete loss of activity”.
`CCCCc1nnc2c(N)nc3ccccc3n12` [Compound 49, 1-Butyl[1,2,4]triazolo[4,3-a]quinoxalin-4-amine]: on human TLR7, the “TLR7-agonistic activity (in words)” value is on record as “complete loss of activity”. For the same compound, the “TLR8-agonistic activity (in words)” value on human TLR8 [3] was “complete loss of activity”.
With `CCCCn1cc2c(n1)c(N)nc1ccccc12` [Compound 53, 2-Butyl-2H-pyrazolo[3,4-c]quinolin-4-amine], the “CD69 expression in cytokine-induced killer-, natural killer-, T- and B-lymphocytic subsets” value in experiment [4] is given as “dramatically enhanced expression”. Moreover, the IFN-α induction entry in experiment [2] was “showed IFN-α inducing ability”.
